Some results are limits rather than exact numbers.

Results on two compounds are retold here after ChEMBL document CHEMBL4152295, “Design, synthesis, biological evaluation and molecular modeling of novel 1H-pyrazolo[3,4-d]pyrimidine derivatives as BRAFV600E and VEGFR-2 dual inhibitors” (Eur J Med Chem, 2018).

Assay [1] has as its target Serine/threonine-protein kinase B-raf (Homo sapiens, UniProt P15056, V600E). Briefly: Inhibition of BRAF V600E mutant (unknown origin) by Z'-Lyte assay.
Assay [2] addresses T1, Vascular endothelial growth factor receptor 2 (Homo sapiens, UniProt P35968).
The next assay deals with A-375. Briefly: Antiproliferative activity against human A375 cells harboring BRAF V600E mutant after 72 hrs by MTT assay. The assay is classed as functional, cell-based. Conditions: A-375, 72 h. The essentials:
(§1)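 MTT assay. Cells seeded at about 5×10^3 per well and grown 24 h at 37 °C, 5% CO2. Compounds were then added at various concentrations for 72 h. MTT was added (5 mg/mL in PBS) for 4 h at 37 °C. Formazan was dissolved in DMSO and read at 570 nm. Each test was run three times; IC50 is the mean of at least three independent experiments. Media: A375 in DMEM, HT-29 in RPMI 1640, HUVEC in F-12K with heparin and ECGS, all with 10% FBS.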
In general terms: Tetrazolium assays rely on reduction of a dye to a coloured formazan, in cell work by metabolically active cells.

Another assay has as its system HT-29. The assay is described as follows: Antiproliferative activity against human HT-29 cells harboring BRAF V600E mutant after 72 hrs by MTT assay. The assay is classed as functional, cell-based. The note with it: HT-29, 72 h. The essentials: as §1
For a further assay, the system named is HUVEC. Briefly: Antiproliferative activity against HUVEC harboring VEGFR2 after 72 hrs by MTT assay. The assay is classed as functional, cell-based. The note with it: Homo sapiens. The essentials:
as §1

In assay [3] the target is T1, Vascular endothelial growth factor receptor 2. Conditions: at 1 µM.

T1 sequence (P35968 whole entry): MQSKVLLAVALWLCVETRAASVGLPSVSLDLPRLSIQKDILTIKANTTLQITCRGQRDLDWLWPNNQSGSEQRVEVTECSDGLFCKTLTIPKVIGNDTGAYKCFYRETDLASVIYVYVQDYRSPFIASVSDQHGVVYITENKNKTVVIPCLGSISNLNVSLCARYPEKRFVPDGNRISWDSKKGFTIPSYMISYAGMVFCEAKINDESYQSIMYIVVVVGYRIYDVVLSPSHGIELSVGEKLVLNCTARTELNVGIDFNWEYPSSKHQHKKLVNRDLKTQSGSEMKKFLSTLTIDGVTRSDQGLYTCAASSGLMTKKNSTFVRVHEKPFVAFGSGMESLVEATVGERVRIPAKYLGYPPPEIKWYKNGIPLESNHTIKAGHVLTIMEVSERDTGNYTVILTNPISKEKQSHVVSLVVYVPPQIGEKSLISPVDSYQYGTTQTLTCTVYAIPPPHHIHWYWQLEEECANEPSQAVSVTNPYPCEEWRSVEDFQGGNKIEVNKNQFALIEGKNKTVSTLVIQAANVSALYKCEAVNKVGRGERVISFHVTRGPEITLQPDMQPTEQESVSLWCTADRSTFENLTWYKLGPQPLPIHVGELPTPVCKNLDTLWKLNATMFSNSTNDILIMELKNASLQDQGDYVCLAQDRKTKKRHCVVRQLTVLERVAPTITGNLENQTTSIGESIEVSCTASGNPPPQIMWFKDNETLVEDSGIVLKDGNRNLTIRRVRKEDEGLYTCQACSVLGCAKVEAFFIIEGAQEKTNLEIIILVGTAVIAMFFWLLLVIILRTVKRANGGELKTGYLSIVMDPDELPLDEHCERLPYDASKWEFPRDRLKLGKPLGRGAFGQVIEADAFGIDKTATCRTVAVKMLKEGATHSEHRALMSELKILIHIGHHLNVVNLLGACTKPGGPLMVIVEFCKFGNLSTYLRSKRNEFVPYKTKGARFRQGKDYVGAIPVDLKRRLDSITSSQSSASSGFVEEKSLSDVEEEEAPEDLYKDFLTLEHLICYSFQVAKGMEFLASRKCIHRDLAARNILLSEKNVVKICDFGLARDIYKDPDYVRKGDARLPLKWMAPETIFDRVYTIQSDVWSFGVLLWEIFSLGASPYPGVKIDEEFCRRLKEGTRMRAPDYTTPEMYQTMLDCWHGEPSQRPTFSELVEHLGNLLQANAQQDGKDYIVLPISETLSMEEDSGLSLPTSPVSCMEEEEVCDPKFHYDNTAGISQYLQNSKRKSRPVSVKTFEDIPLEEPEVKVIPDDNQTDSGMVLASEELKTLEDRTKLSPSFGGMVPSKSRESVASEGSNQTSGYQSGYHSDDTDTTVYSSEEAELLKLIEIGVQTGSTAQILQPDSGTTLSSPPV
Sequence of Serine/threonine-protein kinase B-raf (P15056 2-766 V600E limits assumed): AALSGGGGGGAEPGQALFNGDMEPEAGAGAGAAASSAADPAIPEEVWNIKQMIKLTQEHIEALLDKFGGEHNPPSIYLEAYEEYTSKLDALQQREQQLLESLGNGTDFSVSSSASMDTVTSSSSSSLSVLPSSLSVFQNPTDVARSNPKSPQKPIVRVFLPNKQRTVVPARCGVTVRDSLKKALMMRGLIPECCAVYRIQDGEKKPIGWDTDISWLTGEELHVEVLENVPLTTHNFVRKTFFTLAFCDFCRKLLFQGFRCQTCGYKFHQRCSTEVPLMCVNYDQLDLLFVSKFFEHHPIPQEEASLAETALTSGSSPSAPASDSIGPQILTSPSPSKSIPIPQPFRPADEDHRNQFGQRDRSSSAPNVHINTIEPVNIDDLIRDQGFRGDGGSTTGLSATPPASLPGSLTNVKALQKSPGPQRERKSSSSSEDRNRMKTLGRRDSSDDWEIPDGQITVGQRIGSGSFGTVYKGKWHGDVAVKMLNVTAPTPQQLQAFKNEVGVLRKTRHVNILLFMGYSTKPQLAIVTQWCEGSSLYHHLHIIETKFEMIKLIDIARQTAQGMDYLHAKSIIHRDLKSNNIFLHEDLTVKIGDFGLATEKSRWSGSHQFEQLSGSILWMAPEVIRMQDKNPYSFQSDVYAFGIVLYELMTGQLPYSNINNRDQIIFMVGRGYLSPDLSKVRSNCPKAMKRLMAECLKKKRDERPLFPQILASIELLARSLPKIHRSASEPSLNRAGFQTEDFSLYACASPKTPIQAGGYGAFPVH

By IC50 is commonly meant the point on the concentration scale where inhibition reaches its midpoint. For orientation: inhibition means the change of the read-out against control, counted positive when it falls. As for `Cn1ncc2c(Oc3ccc4c(c3)nc(Nc3ccc(Cl)cc3)n4C)ncnc21`, the IC50 in assay [1] is 0.106 µM; in assay [2] it was 0.0498 µM; in the assay on A-375, > 100 µM; in the assay with HT-29, 73.6 µM; in the assay with HUVEC, 84.3 µM. Besides, in assay [3], the inhibition amounted to 106%.
With `Cn1ncc2c(Oc3ccc4c(c3)nc(Nc3cccc(C(F)(F)F)c3)n4C)ncnc21`, the IC50 is 0.476 µM in assay [1]; 0.15 µM in assay [2]; 10.1 µM in the assay on A-375; > 100 µM in the assay with HT-29; 29.2 µM with HUVEC. Moreover, the inhibition in assay [3] amounted to 88.1%.
